Columns and labels:
Format in all cases: functional
[1] = tested on: RPMI-8226; assay: Cytotoxicity against human RPMI8226 cells after 48 hrs by SRB assay; settings: RPMI-8226, 48 h
How it was run: (§1)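 Five-dose NCI-60 panel screen: cells grown in RPMI 1640 with 5% FBS and 2 mM L-glutamine, preincubated 24 h at 37 °C, 5% CO2. Five 10-fold dilutions, 0.01–100 µM, applied for 48 h. Fixed with cold TCA (10% final), stained with 0.4% SRB, absorbance read at 515 nm. GI50, TGI and LC50 were taken from log concentration versus % growth curves using time-zero plates.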

[2] = tested on: NCI-H226; assay: Cytotoxicity against human NCI-H226 cells after 48 hrs by SRB assay; settings: NCI-H226, 48 h; how it was run: as §1
[3] = tested on: NCI-H522; assay: Cytotoxicity against human NCI-H522 cells after 48 hrs by SRB assay; settings: NCI-H522, 48 h; how it was run: as §1
[4] = tested on: COLO 205; assay: Cytotoxicity against human COLO205 cells after 48 hrs by SRB assay; settings: COLO 205, 48 h; how it was run: as §1
[5] = tested on: KM12; assay: Cytotoxicity against human KM12 cells after 48 hrs by SRB assay; settings: KM12, 48 h; how it was run: as §1
[6] = tested on: SF-268; assay: Cytotoxicity against human SF268 cells after 48 hrs by SRB assay; settings: SF-268, 48 h; how it was run: as §1
[7] = tested on: SF-295; assay: Cytotoxicity against human SF295 cells after 48 hrs by SRB assay; settings: SF-295, 48 h; how it was run: as §1
[8] = tested on: SNB-19; assay: Cytotoxicity against human SNB19 cells after 48 hrs by SRB assay; settings: SNB-19, 48 h
How it was run: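 Cells were grown in RPMI 1640 with 5% FBS and 2 mM L-glutamine, then held 24 h at 37 °C and 5% CO2 before dosing. TCA-fixed time-zero plates were kept. Compound was dissolved in DMSO and given at five 10-fold dilutions for 48 h. Cells were fixed with cold TCA (10% final), stained with 0.4% SRB and read at 515 nm. GI50, TGI and LC50 came from Ti/Tz/control growth formulas.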

[9] = tested on: LOX IMVI; assay: Cytotoxicity against human LOXIMVI cells after 48 hrs by SRB assay; how it was run: as §1
[10] = tested on: Malme-3M; assay: Cytotoxicity against human MALME-3M cells after 48 hrs by SRB assay; how it was run: as §1
[11] = tested on: M14; assay: Cytotoxicity against human M14 cells after 48 hrs by SRB assay; settings: M14, 48 h; how it was run: as §1
[12] = tested on: OVCAR-4; assay: Cytotoxicity against human OVCAR4 cells after 48 hrs by SRB assay; settings: OVCAR-4, 48 h; how it was run: as §1
[13] = tested on: OVCAR-8; assay: Cytotoxicity against human OVCAR8 cells after 48 hrs by SRB assay; settings: OVCAR-8, 48 h; how it was run: as §1
[14] = tested on: NCI/ADR-RES; assay: Cytotoxicity against human NCI/ADR-RES cells after 48 hrs by SRB assay; how it was run: as §1
[15] = tested on: 786-0; assay: Cytotoxicity against human 786-0 cells after 48 hrs by SRB assay; settings: 786-0, 48 h; how it was run: as §1
[16] = tested on: CAKI-1; assay: Cytotoxicity against human Caki1 cells after 48 hrs by SRB assay; settings: CAKI-1, 48 h; how it was run: as §1
[17] = tested on: RXF 393; assay: Cytotoxicity against human RXF393 cells after 48 hrs by SRB assay; settings: RXF 393, 48 h; how it was run: as §1
[18] = tested on: MCF7; assay: Cytotoxicity against human MCF7 cells after 48 hrs by SRB assay; settings: MCF7, 48 h; how it was run: as §1
[19] = tested on: BT-549; assay: Cytotoxicity against human BT549 cells after 48 hrs by SRB assay; settings: BT-549, 48 h; how it was run: as §1
[20] = read-out: LC50 (the source's name)
[21] = read-out: pLC50 (the source's name) (converted)

SMILES: Nc1cc(Br)c(-c2nnc(CCC(=O)c3nc4ccccc4[nH]3)o2)c(Br)c1
- GI50 [1]: 4.17 µM
- CC50 [1, 20]: > 100 µM
- TGI ([1]; read-out: TGI): > 100 µM
- CC50 [1, 21]: > 100 µM
- TGI ([1]; read-out: pTGI): > 100 µM
- GI50 [2]: 22.4 µM
- CC50 [2, 20]: > 100 µM
- TGI ([2]; read-out: TGI): > 100 µM
- CC50 [2, 21]: > 100 µM
- TGI ([2]; read-out: pTGI): > 100 µM
- GI50 [3]: 2880 nM
- CC50 [3, 20]: > 100 µM
- TGI ([3]; read-out: TGI): 16.9 µM
- CC50 [3, 21]: > 100 µM
- TGI ([3]; read-out: pTGI (converted)): 17 µM
- GI50 [4]: 11.7 µM
- CC50 [4, 20]: 80.1 µM
- TGI ([4]; read-out: TGI): 30.8 µM
- CC50 [4, 21]: 79.4 µM
- TGI ([4]; read-out: pTGI (converted)): 30.9 µM
- GI50 [5]: 3.72 µM
- CC50 [5, 20]: > 100 µM
- TGI ([5]; read-out: TGI): 18 µM
- CC50 [5, 21]: > 100 µM
- TGI ([5]; read-out: pTGI (converted)): 18.2 µM
- GI50 [6]: 5.13 µM
- CC50 [6, 20]: > 100 µM
- TGI ([6]; read-out: TGI): 81.6 µM
- CC50 [6, 21]: > 100 µM
- TGI ([6]; read-out: pTGI (converted)): 81.3 µM
- GI50 [7]: 9.77 µM
- CC50 [7, 20]: > 100 µM
- TGI ([7]; read-out: TGI): 35.6 µM
- CC50 [7, 21]: > 100 µM
- TGI ([7]; read-out: pTGI (converted)): 35.5 µM
- GI50 [8]: 20 µM
- CC50 [8, 20]: > 100 µM
- TGI ([8]; read-out: TGI): > 100 µM
- CC50 [8, 21]: > 100 µM
- TGI ([8]; read-out: pTGI): > 100 µM
- GI50 [9]: 3.24 µM
- CC50 [9, 20]: > 100 µM
- TGI ([9]; read-out: TGI): 46.4 µM
- CC50 [9, 21]: > 100 µM
- TGI ([9]; read-out: pTGI (converted)): 46.8 µM
- GI50 [10]: 2040 nM
- CC50 [10, 20]: > 100 µM
- TGI ([10]; read-out: TGI): 17.2 µM
- CC50 [10, 21]: > 100 µM
- TGI ([10]; read-out: pTGI (converted)): 17.4 µM
- GI50 [11]: 17.4 µM
- CC50 [11, 20]: > 100 µM
- TGI ([11]; read-out: TGI): 55.5 µM
- CC50 [11, 21]: > 100 µM
- TGI ([11]; read-out: pTGI (converted)): 55 µM
- GI50 [12]: 5.5 µM
- LC50 ([12]; read-out: LC50): > 100 µM
- TGI ([12]; read-out: TGI): 78.2 µM
- LC50 ([12]; read-out: pLC50 (converted)): > 100 µM
- TGI ([12]; read-out: pTGI (converted)): 77.6 µM
- GI50 [13]: 21.4 µM
- CC50 [13, 20]: > 100 µM
- TGI ([13]; read-out: TGI): > 100 µM
- CC50 [13, 21]: > 100 µM
- TGI ([13]; read-out: pTGI): > 100 µM
- GI50 [14]: 22.4 µM
- CC50 [14, 20]: > 100 µM
- TGI ([14]; read-out: TGI): > 100 µM
- CC50 [14, 21]: > 100 µM
- TGI ([14]; read-out: pTGI): > 100 µM
- GI50 [15]: 20.9 µM
- LC50 ([15]; read-out: LC50): > 100 µM
- TGI ([15]; read-out: TGI): 61.7 µM
- LC50 ([15]; read-out: pLC50 (converted)): > 100 µM
- TGI ([15]; read-out: pTGI (converted)): 61.7 µM
- GI50 [16]: 20 µM
- LC50 ([16]; read-out: LC50): > 100 µM
- TGI ([16]; read-out: TGI): > 100 µM
- LC50 ([16]; read-out: pLC50 (converted)): > 100 µM
- TGI ([16]; read-out: pTGI): > 100 µM
- GI50 [17]: 12.9 µM
- CC50 [17, 20]: > 100 µM
- TGI ([17]; read-out: TGI): 58.6 µM
- CC50 [17, 21]: > 100 µM
- TGI ([17]; read-out: pTGI (converted)): 58.9 µM
- GI50 [18]: 3.09 µM
- CC50 [18, 20]: > 100 µM
- TGI ([18]; read-out: TGI): > 100 µM
- CC50 [18, 21]: > 100 µM
- TGI ([18]; read-out: pTGI): > 100 µM
- GI50 [19]: 6.76 µM
- CC50 [19, 20]: > 100 µM
- TGI ([19]; read-out: TGI): > 100 µM
- CC50 [19, 21]: > 100 µM
- TGI ([19]; read-out: pTGI): > 100 µM
